Measured values: ChEMBL document CHEMBL1149419, “Peptide-mediated cell transport of water soluble porphyrin conjugates” (J Med Chem, 2006)
*1 amine or outer side, *2 acyl side, *3 side chain or, on linkers, in order; H or OH if unused. Where a SMILES comes first, the peptide text is derived from it. [ ]: non-standard residue; d: D form. The star is where a group is joined. X1 = O=C(COCC(=O)*)Nc1ccc(-c2c3nc(c(-c4ccccc4)c4ccc([nH]4)c(-c4ccccc4)c4nc(c(-c5ccccc5)c5ccc2[nH]5)C=C4)C=C3)cc1; NH(CH2CH2O)6CH2CO = O=C(COCCOCCOCCOCCOCCOCCN[*:1])[*:2]

What was measured:
HEp-2 [1] = assay: Cellular uptake in human HEp2 cells at 10 uM; assay type: ADME, cell-based; conditions: hep-2, 10 µM
In short: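 HEp2 cells seeded at 10 000 per well and grown overnight, then exposed to 10 µM conjugate (diluted into medium from 10 mM water stocks) for 0, 1, 2, 4, 8 and 24 h. After PBS wash, cells lysed in 0.25% Triton X-100/PBS. Conjugate quantified by fluorescence at 410/650 nm (ex/em), and cell number by CyQuant.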

HEp-2 [2] = assay: Phototoxicity against human HEp2 cells at 10 uM; assay type: cell-based
In short: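 HEp2 cells seeded and attached 36-48 h, then loaded overnight with conjugate at 0, 0.625, 1.25, 2.5, 5 and 10 µM. Medium was swapped for medium with 50 mM HEPES pH 7.4. Cells were irradiated on ice for 10 min with a 100 W halogen lamp through a 610 nm long-pass filter and a water IR filter, about 0.5 J/cm2. After overnight incubation, viability was read by Cell Titer Blue.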

HEp-2 [3] = assay: Dark cytotoxicity against human HEp2 cells at 100 uM; assay type: functional, cell-based
In short: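 HEp2 cells seeded at 10 000 per well and allowed 36-48 h to attach. They were given increasing conjugate concentrations up to 100 µM and incubated overnight without light. Viability was read with Cell Titer Blue fluorescence at 520/584 nm and normalized to untreated cells (100%) and 0.2% saponin-treated cells (0%).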

[4] = Homo sapiens, HEp-2, read-out: IC50

| Compound | Activity (HEp-2 [1]) | IC50 (HEp-2 [2]; hep-2) | IC50 (HEp-2 [3]; [4]) [µM] | IC50 (HEp-2 [3]; hep-2) | IC50 (HEp-2 [2]; Homo sapiens, HEp-2, light or radiation study, read-out: IC50) [µM] |
| --- | --- | --- | --- | --- | --- |
| N=C(N)NCCC[C@H](NC(=O)CNC(=O)COCCOCCOCCOCCOCCOCCNC(=O)COCC(=O)Nc1ccc(-c2c3nc(c(-c4ccccc4)c4ccc([nH]4)c(-c4ccccc4)c4nc(c(-c5ccccc5)c5ccc2[nH]5)C=C4)C=C3)cc1)C(=O)N[C@@H](CCCN=C(N)N)C(=O)N[C@@H](CCCN=C(N)N)C(=O)N[C@@H](CCCN=C(N)N)C(=O)N[C@@H](CCCN=C(N)N)C(=O)N[C@@H](CCCNC(=N)N)C(=O)N[C@@H](CCCNC(=N)N)C(=O)N[C@@H](CCCN=C(N)N)C(=O)O | Active | Active | 75 | – | – |
| CC(C)[C@H](NC(=O)[C@H](CCCCN)NC(=O)[C@H](CCCN=C(N)N)NC(=O)[C@H](CCCCN)NC(=O)[C@H](CCCCN)NC(=O)[C@H](CCCCN)NC(=O)[C@@H]1CCCN1C(=O)CNC(=O)COCCOCCOCCOCCOCCOCCNC(=O)COCC(=O)Nc1ccc(-c2c3nc(c(-c4ccccc4)c4ccc([nH]4)c(-c4ccccc4)c4nc(c(-c5ccccc5)c5ccc2[nH]5)C=C4)C=C3)cc1)C(N)=O (X1-[NH(CH2CH2O)6CH2CO]GPKKKRKV-NH2) | Active | – | 90 | – | 1.5 |

More lines, main results first:

| Activity (HEp-2 [1]) | Compound | IC50 (HEp-2 [2]; hep-2) | IC50 (HEp-2 [3]; [4]) [µM] | IC50 (HEp-2 [3]; hep-2) | IC50 (HEp-2 [2]; Homo sapiens, HEp-2, light or radiation study, read-out: IC50) [µM] |
| --- | --- | --- | --- | --- | --- |
| Active | NCCCC[C@H](NC(=O)[C@H](CCCN=C(N)N)NC(=O)CNC(=O)COCCOCCOCCOCCOCCOCCNC(=O)COCC(=O)Nc1ccc(-c2c3nc(c(-c4ccccc4)c4ccc([nH]4)c(-c4ccccc4)c4nc(c(-c5ccccc5)c5ccc2[nH]5)C=C4)C=C3)cc1)C(=O)N[C@@H](CCCCN)C(=O)N[C@@H](CCCN=C(N)N)C(=O)N[C@@H](CCCN=C(N)N)C(=O)N[C@@H](CCC(N)=O)C(=O)N[C@@H](CCCN=C(N)N)C(=O)N[C@@H](CCCN=C(N)N)C(=O)N[C@@H](CCCN=C(N)N)C(=O)N1CCC[C@H]1C(=O)N1CCC[C@H]1C(=O)N[C@@H](CCC(N)=O)C(N)=O | Active | 30 | – | – |
| Active | NCCCC[C@H](NC(=O)[C@H](CCCN=C(N)N)NC(=O)CNC(=O)COCC(=O)NCCOCCOCCOCCOCCOCCOCCOCCNC(=O)COc1ccc(-c2c3nc(c(-c4ccc(OCC(=O)O)cc4)c4ccc([nH]4)c(-c4ccc(OCC(=O)O)cc4)c4nc(c(-c5ccc(OCC(=O)O)cc5)c5ccc2[nH]5)C=C4)C=C3)cc1)C(=O)N[C@@H](CCCCN)C(=O)N[C@@H](CCCN=C(N)N)C(=O)N[C@@H](CCCN=C(N)N)C(=O)N[C@@H](CCC(N)=O)C(=O)N[C@@H](CCCN=C(N)N)C(=O)N[C@@H](CCCN=C(N)N)C(=O)N[C@@H](CCCN=C(N)N)C(=O)N1CCC[C@H]1C(=O)N1CCC[C@H]1C(=O)N[C@@H](CCC(N)=O)C(N)=O | Not Active | – | Not Active | – |
| Active | CC(C)[C@H](NC(=O)[C@H](CCCCN)NC(=O)[C@H](CCCN=C(N)N)NC(=O)[C@H](CCCCN)NC(=O)[C@H](CCCCN)NC(=O)[C@H](CCCCN)NC(=O)[C@@H]1CCCN1C(=O)CNC(=O)COCC(=O)NCCOCCOCCOCCOCCOCCOCCOCCNC(=O)COc1ccc(-c2c3nc(c(-c4ccc(OCC(=O)O)cc4)c4ccc([nH]4)c(-c4ccc(OCC(=O)O)cc4)c4nc(c(-c5ccc(OCC(=O)O)cc5)c5ccc2[nH]5)C=C4)C=C3)cc1)C(N)=O | Not Active | – | Not Active | – |
